Assay results: ChEMBL document CHEMBL4706521, “Synthesis of indole inhibitors of silent information regulator 1 (SIRT1), and their evaluation as cytotoxic agents” (Eur J Med Chem, 2020)

Columns and labels:
HUVEC = test: Cytotoxicity against human HUVEC cells assessed as cell viability measured after 48 hrs by MTT assay; format: cell-based
Summary of the method: (§1)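 Cells were seeded at 5×10^4 cells/mL and allowed to adhere for 24 h. Compounds in DMSO were tested at final 0.01, 0.1, 1, 10 and 100 μM for 48 h. MTT was then added, followed by isopropanol-HCl. OD was read at 570/630 nm, and IC50 was calculated from OD.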

[1] = target: T1, NAD-dependent protein deacetylase sirtuin-1 (Homo sapiens, UniProt Q96EB6); test: Inhibition of recombinant human SIRT1 (193 to 741 residues) expressed in Escherichia coli expression system using RHKK(Ac)W-NH2 as substrate measured after 2 hrs by HPLC method
T1 sequence (Q96EB6 whole entry): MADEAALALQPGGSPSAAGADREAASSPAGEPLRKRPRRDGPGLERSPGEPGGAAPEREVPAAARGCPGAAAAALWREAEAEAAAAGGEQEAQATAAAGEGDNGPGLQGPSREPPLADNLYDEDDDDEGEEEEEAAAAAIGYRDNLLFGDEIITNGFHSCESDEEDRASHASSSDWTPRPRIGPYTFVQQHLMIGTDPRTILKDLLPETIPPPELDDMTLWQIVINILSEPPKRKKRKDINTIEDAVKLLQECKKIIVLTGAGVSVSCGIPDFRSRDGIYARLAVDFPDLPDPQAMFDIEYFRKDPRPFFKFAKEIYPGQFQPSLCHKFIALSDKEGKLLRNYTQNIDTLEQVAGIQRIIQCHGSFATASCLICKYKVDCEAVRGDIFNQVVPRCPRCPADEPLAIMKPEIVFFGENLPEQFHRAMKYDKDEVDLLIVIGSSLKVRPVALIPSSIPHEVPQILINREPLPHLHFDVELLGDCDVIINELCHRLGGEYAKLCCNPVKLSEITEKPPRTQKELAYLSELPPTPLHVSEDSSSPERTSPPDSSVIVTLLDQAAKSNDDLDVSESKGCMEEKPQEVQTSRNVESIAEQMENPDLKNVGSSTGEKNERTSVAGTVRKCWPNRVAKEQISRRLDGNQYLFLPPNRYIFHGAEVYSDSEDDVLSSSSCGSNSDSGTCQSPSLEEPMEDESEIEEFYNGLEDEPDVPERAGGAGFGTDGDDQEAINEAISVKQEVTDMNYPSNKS

HepG2 = test: Cytotoxicity against human HepG2 cells assessed as cell viability measured after 48 hrs by MTT assay; format: functional, cell-based; conditions: HepG2, 48 h
HCT-116 = test: Cytotoxicity against human HCT-116 cells assessed as cell viability measured after 48 hrs by MTT assay; format: functional, cell-based; conditions: HCT-116, 48 h
HEK-293T = test: Cytotoxicity against human HEK293T cells assessed as cell viability measured after 48 hrs by MTT assay; format: cell-based
A549 = test: Cytotoxicity against human A549 cells assessed as cell viability measured after 48 hrs by MTT assay; format: functional, cell-based; conditions: A549, 48 h; summary of the method: as §1
MCF7 = test: Cytotoxicity against human MCF7 cells assessed as cell viability measured after 48 hrs by MTT assay; format: functional, cell-based; conditions: MCF7, 48 h
HT-29 = test: Cytotoxicity against human HT-29 cells assessed as cell viability measured after 48 hrs by MTT assay; format: functional, cell-based; conditions: HT-29, 48 h; summary of the method: as §1
K562 = test: Cytotoxicity against human K562 cells assessed as cell viability measured after 48 hrs by MTT assay; format: functional, cell-based; conditions: K562, 48 h
Summary of the method: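 Cells were seeded at 5×10^4 cells/mL and kept in suspension 2 h before dosing. Compounds were added from DMSO at final 0.01–100 μM (tenfold series) for 48 h. MTT was applied, then isopropanol-HCl, with OD read at 490 and 630 nm. IC50 was obtained from OD.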

NCI-H460 = test: Cytotoxicity against human NCI-H460 cells assessed as cell viability measured after 48 hrs by MTT assay; format: functional, cell-based; conditions: NCI-H460, 48 h
[2] = target: T2, NAD-dependent protein deacetylase sirtuin-2 (Homo sapiens, UniProt Q8IXJ6); test: Inhibition of recombinant human SIRT2 expressed in baculovirus infected SF9 cells expression system using RHKK(Ac)W-NH2 as substrate measured after 20 mins by HPLC method
T2 sequence (Q8IXJ6 whole entry): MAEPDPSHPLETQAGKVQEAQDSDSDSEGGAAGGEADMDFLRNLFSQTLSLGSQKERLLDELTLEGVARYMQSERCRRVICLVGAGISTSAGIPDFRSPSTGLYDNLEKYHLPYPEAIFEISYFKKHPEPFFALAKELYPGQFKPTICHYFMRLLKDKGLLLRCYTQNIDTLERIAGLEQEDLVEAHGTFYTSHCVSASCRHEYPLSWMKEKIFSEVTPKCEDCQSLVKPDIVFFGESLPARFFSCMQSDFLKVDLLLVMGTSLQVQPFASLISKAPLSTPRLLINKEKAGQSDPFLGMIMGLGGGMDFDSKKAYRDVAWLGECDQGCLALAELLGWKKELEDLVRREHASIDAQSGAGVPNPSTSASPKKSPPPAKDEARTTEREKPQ

[3] = target: T3, NAD-dependent protein deacetylase sirtuin-2 (Homo sapiens) (UniProt Q8IXJ6); test: Inhibition of recombinant human SIRT2 expressed in baculovirus infected SF9 cells expression system using RHKK(Ac)W-NH2 as substrate at 10 uM measured after 20 mins by HPLC method
T3 sequence (whole entry): T2 sequence (Q8IXJ6 whole entry)
Summary of the method: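 SIRT2 at about 100 nM (nominal) started the reaction, without preincubation, in kit buffer pH 8.0 with 2 mM NAD+ and 250 μM RHKK(Ac)W-NH2. Final DMSO was 1%. Reactions ran 20 min at 37 °C, keeping conversion at 2–8%, and were stopped with TFA. Substrate and product were separated by C18 HPLC (10–50% B gradient) and detected at 220 nm. Peak areas gave % conversion. Results were reported as IC50 (95% CI) or % inhibition (SD), from at least duplicates.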

IC50 [1] [µM]	IC50 [2] [µM]	inhibition [3] [%]	SMILES	IC50 (HUVEC) [µM]	IC50 (HepG2) [µM]	IC50 (HCT-116) [µM]	IC50 (HEK-293T) [µM]	IC50 (A549) [µM]	IC50 (MCF7) [µM]	IC50 (HT-29) [µM]	IC50 (K562) [µM]	IC50 (NCI-H460) [µM]
> 100			NC(=O)Cc1[nH]c2ccc(Cl)cc2c1CC(N)=O	> 100	> 100	> 100	> 100	> 100	> 100	> 100	> 100	> 100
	0.93		NC(=O)Cc1[nH]c2ccc(Cl)cc2c1Cc1ccccc1									
		84	NC(=O)C1CCCc2c1[nH]c1ccc(Cl)cc21 (configuration not stated)	15	44	37	51	29	37	> 100	60	48
90		1.7	NC(=O)Cc1cc2cc(Cl)ccc2[nH]1	> 100	> 100	> 100	> 100	> 100	> 100	> 100	> 100	> 100
14		-5.5	CCc1c(CC(N)=O)[nH]c2ccc(Cl)cc12	58	> 100	52	77	> 100	> 100	> 100	87	70
			CC[C@@]1(O)C(=O)OCc2c1cc1n(c2=O)Cc2cc3ccccc3nc2-1 [CAMPTOTHECIN]	< 0.01	0.04	0.05	5.65	1.56	1.67	> 100	0.32	0.12
